Measured values published in ChEMBL document CHEMBL1153268 (Bioorg Med Chem Lett, 2009).
The source made the active and inactive calls. No cut-off for these calls is given here.

Experiments:
[1] = target: T1, Neurotensin receptor type 1 (Homo sapiens, UniProt P30989); assay: Agonist activity at NTR1 expressed in CHOK1 cells assessed as stimulation of calcium mobilization at 10 uM relative to neurotensin; format: functional, cell-based; settings: CHO-K1
Procedure, shortened: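 CHO-K1 cells stably expressing NTR1, plated 20,000/well 24 h before assay, washed and loaded with calcium-4 dye in HBSS/20 mM HEPES/2 mM probenecid, 1 h, 37 °C, 5% CO2. Compound added at 10 μM final (1% DMSO), triplicate.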

[2] = target: T1, Neurotensin receptor type 1; assay: Agonist activity at NTR1 expressed in CHOK1 cells by calcium mobilization assay; format: functional, cell-based, CHO-K1

T1 sequence (P30989 whole entry): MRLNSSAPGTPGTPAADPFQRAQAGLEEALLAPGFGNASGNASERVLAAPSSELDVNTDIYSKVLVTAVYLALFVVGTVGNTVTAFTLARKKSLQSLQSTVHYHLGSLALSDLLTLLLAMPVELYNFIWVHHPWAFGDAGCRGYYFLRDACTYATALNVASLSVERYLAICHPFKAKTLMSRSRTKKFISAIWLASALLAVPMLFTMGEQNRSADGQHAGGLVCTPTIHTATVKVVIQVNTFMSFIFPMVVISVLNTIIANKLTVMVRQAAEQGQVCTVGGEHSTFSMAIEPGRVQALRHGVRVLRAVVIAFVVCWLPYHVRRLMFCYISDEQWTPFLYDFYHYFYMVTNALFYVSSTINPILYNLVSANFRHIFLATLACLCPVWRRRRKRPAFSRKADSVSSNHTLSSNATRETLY

Row | SMILES | Activity [1] | EC50 [2] [µM]
1 | COc1cccc(OC)c1-c1cc(C(=O)N[C@H](C(=O)O)C2CCCCC2)nn1-c1ccnc2cc(Cl)ccc12 | inactive | 
2 | COc1cccc(OC)c1-c1cc(C(=O)N[C@H](C(=O)O)C(C)C)nn1-c1ccnc2cc(Cl)ccc12 | 5% | 
3 | CC(C)C[C@H](NC(=O)c1cc(-c2ccccc2OC(F)(F)F)n(-c2ccnc3cc(Cl)ccc23)n1)C(=O)O | 84% | 1.21
4 | COc1cccc(OC)c1-c1cc(C(=O)N[C@@H](CC(C)C)C(=O)O)nn1-c1cccc2ccccc12 | inactive | 
5 | CC[C@H](C)[C@H](NC(=O)c1cc(-c2c(OC)cccc2OC)n(-c2ccnc3cc(Cl)ccc23)n1)C(=O)O | inactive | 
6 | CC(C)CC(NC(=O)OCC1c2ccccc2-c2ccccc21)C(=O)O (stereo not given) |  | 0.216
7 | CC[C@H](NC(=O)c1cc(-c2c(OC)cccc2OC)n(-c2ccnc3cc(Cl)ccc23)n1)C(=O)O | 11% | 
8 | CCCC[C@H](NC(=O)c1cc(-c2c(OC)cccc2OC)n(-c2ccnc3cc(Cl)ccc23)n1)C(=O)O | 20% | 
9 | CC(C)C[C@H](NC(=O)Cn1ccc2cc(NS(=O)(=O)c3cccc4cccnc34)ccc21)C(=O)O |  | 0.178
10 | COc1cccc(OC)c1-c1cc(C(=O)NCC(=O)O)nn1-c1ccnc2cc(Cl)ccc12 | inactive | 
11 | COc1cccc(OC)c1-c1cc(C(=O)N[C@@H](Cc2ccccc2)C(=O)O)nn1-c1ccnc2cc(Cl)ccc12 | inactive | 
12 | CCC[C@H](NC(=O)c1cc(-c2c(OC)cccc2OC)n(-c2ccnc3cc(Cl)ccc23)n1)C(=O)O | 18% | 
13 | COc1cccc(OC)c1-c1cc(C(=O)N[C@@H](CC(C)C)C(=O)O)nn1-c1ccnc2cc(Cl)ccc12 |  | 0.067
14 | CC(C)C[C@H](NC(=O)c1cc(-c2ccccc2)n(-c2ccnc3cc(Cl)ccc23)n1)C(=O)O | 62% | 2.04
15 | COc1cccc(OC)c1-c1cc(C(=O)N[C@H](CC(C)C)C(=O)O)nn1-c1ccnc2cc(Cl)ccc12 | 57% | 0.986
16 | COc1ccccc1-c1cc(C(=O)N[C@@H](CC(C)C)C(=O)O)nn1-c1ccnc2cc(Cl)ccc12 | 86% | 0.22
